Measured values taken from ChEMBL document CHEMBL1268892, “Antidotes to anthrax lethal factor intoxication. Part 1: Discovery of potent lethal factor inhibitors with in vivo efficacy” (Bioorg Med Chem Lett, 2010).
Activity calls are given as the source filed them. The rule behind the calls is not given here.

What was measured:
[1] = Solubility of the compound in 50% DNSO/PBS; assay type: physicochemical; conditions: 50% DMSO/PBS
[2] = Lipophilicity, log D of the compound at pH 7.4; assay type: physicochemical; conditions: buffer
Lethal factor = target: T1, Lethal factor (Bacillus anthracis, UniProt P15917); assay: Inhibition of Bacillus anthracis lethal factor assessed as proteolysis using MCA-KKVYPYPME-Dap(Dnp)-NH2 peptide substrate by FRET assay
T1 sequence (P15917 whole entry): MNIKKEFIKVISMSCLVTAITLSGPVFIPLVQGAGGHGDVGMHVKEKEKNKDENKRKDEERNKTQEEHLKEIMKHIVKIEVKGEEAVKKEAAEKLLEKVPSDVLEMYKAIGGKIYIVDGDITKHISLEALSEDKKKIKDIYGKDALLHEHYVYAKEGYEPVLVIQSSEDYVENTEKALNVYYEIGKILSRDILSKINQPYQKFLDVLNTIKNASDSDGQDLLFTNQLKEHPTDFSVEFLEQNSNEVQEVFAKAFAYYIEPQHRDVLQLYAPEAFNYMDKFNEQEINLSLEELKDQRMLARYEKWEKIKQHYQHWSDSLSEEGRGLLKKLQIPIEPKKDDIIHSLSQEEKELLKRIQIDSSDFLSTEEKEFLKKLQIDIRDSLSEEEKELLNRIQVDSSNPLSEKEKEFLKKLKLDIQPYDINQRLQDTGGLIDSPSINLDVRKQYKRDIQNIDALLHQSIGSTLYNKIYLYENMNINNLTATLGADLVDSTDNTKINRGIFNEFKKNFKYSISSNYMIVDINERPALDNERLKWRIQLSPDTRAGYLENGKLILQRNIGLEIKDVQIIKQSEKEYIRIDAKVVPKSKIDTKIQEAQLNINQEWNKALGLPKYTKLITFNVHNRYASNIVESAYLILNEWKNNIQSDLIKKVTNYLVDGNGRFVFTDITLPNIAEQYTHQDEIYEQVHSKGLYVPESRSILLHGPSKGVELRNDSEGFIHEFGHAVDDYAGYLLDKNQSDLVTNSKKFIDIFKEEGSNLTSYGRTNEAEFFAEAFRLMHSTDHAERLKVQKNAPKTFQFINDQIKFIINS
In short: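 Purified LF at 0.5 nM final with 40 μM peptide substrate in 20 mM HEPES pH 7.4, 0.1% Tween-20, 0.5 mg/mL BSA. The reaction was started by adding enzyme and incubated 4 h at 23°C to reach a steady-state rate. Cleavage was read as fluorescence increase (λex 324 nm, λem 395 nm). Ki was fitted to the tight-binding equation. Values are means of three experiments.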

Rattus norvegicus [3] = assay: Inhibition of lethal factor-induced toxicity in Fischer 344 rat assessed as increase in median survival time at 2.5 mg/kg, iv relative to control; assay type: functional, organism-based; set-up: dose 2.5 mg/kg
Rattus norvegicus [4] = assay: Inhibition of lethal factor-induced toxicity in Fischer 344 rat assessed as increase in median survival time at 5 mg/kg, iv relative to control; assay type: functional, organism-based; set-up: dose 5 mg/kg

Structure (SMILES) | solubility [1] | logD [2] | Ki (Lethal factor) | inhibition (Rattus norvegicus [3]) | inhibition (Rattus norvegicus [4])
Cc1cc(N[C@H](CCCCNCc2ccc(C(C)(C)C)cc2)C(=O)NO)cc(C)c1F | > 5 µg/mL | < 3 | 1.4 nM |  | 
Cc1cc(C(=O)NCCCC[C@@H](Nc2cc(C)c(F)c(C)c2)C(=O)NO)ccc1F | > 5 µg/mL | < 3 | 7.3 nM |  | 
CO[C@H](C[C@H](CCN1CCCC(Cc2ccc(F)cc2)C1)C(=O)NO)c1ccc(F)cc1 (stereo partly specified) | > 5 µg/mL | < 3 | 33 nM |  | 
CO[C@H](C[C@H](CCN1CCN(Cc2ccccc2)CC1)C(=O)NO)c1ccc(F)cc1 |  |  | 115 nM |  | 
CO[C@H](C[C@H](CCN(C)CCCc1ccccc1)C(=O)NO)c1ccc(F)cc1 | > 5 µg/mL | < 3 | 42 nM |  | 
CO[C@H](C[C@H](CCN1CCN(CCc2ccccc2)CC1)C(=O)NO)c1ccc(F)cc1 |  |  | 118 nM |  | 
CO[C@H](C[C@H](CCN(C)CCCc1ccc(F)c(C)c1)C(=O)NO)c1ccc(F)cc1 | > 5 µg/mL | < 3 |  |  | 
CO[C@H](C[C@H](CCN(C)Cc1ccc(-c2ccc(F)c(C)c2)cc1)C(=O)NO)c1ccc(F)cc1 |  |  | 135 nM |  | 
CO[C@H](C[C@H](CCN1CCCCC1)C(=O)NO)c1ccc(F)cc1 |  |  | 230 nM |  | 
Cc1cc(N[C@H](CCCCN)C(=O)NO)cc(C)c1F | > 5 µg/mL | < 3 | 8.2 nM |  | 
CO[C@H](C[C@H](CCN1CCCC1)C(=O)NO)c1ccc(F)cc1 |  |  | 122 nM |  | 
Cc1ccc(CNCCCC[C@@H](Nc2cc(C)c(F)c(C)c2)C(=O)NO)cc1 | > 5 µg/mL | < 3 | 0.41 nM |  | 
CO[C@H](C[C@H](CCN1CCCC(CO)C1)C(=O)NO)c1ccc(F)cc1 (stereo partly specified) | > 5 µg/mL | < 3 | 99 nM |  | 
CO[C@H](C[C@H](CCN1CCNCC1)C(=O)NO)c1ccc(F)cc1 | > 5 µg/mL | < 3 | 90 nM |  | 
Cc1cc(N[C@H](CCCCNCc2ccccc2F)C(=O)NO)cc(C)c1F | > 5 µg/mL | < 3 | 0.69 nM |  | 
Cc1cc(N[C@H](CCCCNCc2ccc(C(F)(F)F)cc2)C(=O)NO)cc(C)c1F | > 5 µg/mL | < 3 | 0.47 nM |  | 
Cc1cc(N[C@H](CCCCNCc2ccc([N+](=O)[O-])cc2)C(=O)NO)cc(C)c1F | > 5 µg/mL | < 3 | 0.3 nM |  | 
Cc1cc(CNCCCC[C@@H](Nc2cc(C)c(F)c(C)c2)C(=O)NO)ccc1F | > 5 µg/mL | < 3 |  | Active | Active
Cc1cc(N[C@H](CCCCNCCCc2ccc(F)cc2)C(=O)NO)cc(C)c1F | > 5 µg/mL | < 3 | 1.3 nM |  | 
Cc1cc(S(=O)(=O)NCCCC[C@@H](Nc2cc(C)c(F)c(C)c2)C(=O)NO)ccc1F | > 5 µg/mL | < 3 | 3.1 nM |  | 
Cc1cc(N[C@H](CCCCNCc2ccc(F)cc2)C(=O)NO)cc(C)c1F | > 5 µg/mL | < 3 |  |  | 
Cc1cc(N[C@H](CCCCNCc2cccc(F)c2)C(=O)NO)cc(C)c1F | > 5 µg/mL | < 3 | 0.85 nM |  | 
COc1ccc(CNCCCC[C@@H](Nc2cc(C)c(F)c(C)c2)C(=O)NO)cc1 | > 5 µg/mL | < 3 | 0.44 nM |  | 
Cc1cc(N[C@H](CCCCNCCc2ccc(F)cc2)C(=O)NO)cc(C)c1F | > 5 µg/mL | < 3 |  |  | 
CO[C@H](C[C@H](CCN1CCN(c2ccccc2)CC1)C(=O)NO)c1ccc(F)cc1 |  |  | 151 nM |  | 
CO[C@H](C[C@H](CCN1CCOCC1)C(=O)NO)c1ccc(F)cc1 |  |  | 350 nM |  | 
Cc1cc(NC(=O)NCCCC[C@@H](Nc2cc(C)c(F)c(C)c2)C(=O)NO)ccc1F | > 5 µg/mL | < 3 | 9.3 nM |  | 
Cc1cc(N[C@H](CCCCNCc2ccc(Cl)cc2)C(=O)NO)cc(C)c1F | > 5 µg/mL | < 3 | 1.1 nM |  | 
CO[C@H](C[C@H](CCN(C)C)C(=O)NO)c1ccc(F)cc1 | > 5 µg/mL | < 3 | 96 nM |  | 
